Source: ChEMBL document CHEMBL4014271, “Trimeric and Tetrameric A-Type Procyanidins from Peanut Skins” (2017)
The source made the active and inactive calls. No cut-off for these calls is given here.

Key:
Format in all cases: functional
[1] = system: RAW264.7; test: Anti-inflammatory activity in mouse RAW264.7 cells assessed as inhibition of LPS-induced TNFalpha secretion at 10 ug/ml preincubated for 1 hr followed by LPS stimulation for 23 hrs by ELISA relative to control
Summary of the method: (§1)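 RAW264.7 murine macrophages were grown in DMEM with 10% FBS at 37 °C in 5% CO2 and seeded at 5 × 10^5 to 80−90% confluence. Procyanidins in sterile water were added at 10, 50 or 100 μg/mL for 1 h. LPS (E. coli 0111:B4, 1 μg/mL) followed for 23 h. TNF-α in the collected medium was measured by ELISA and reported as % inhibition of LPS-dependent secretion.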

[2] = system: RAW264.7; test: Anti-inflammatory activity in mouse RAW264.7 cells assessed as inhibition of LPS-induced TNFalpha secretion at 50 ug/ml preincubated for 1 hr followed by LPS stimulation for 23 hrs by ELISA relative to control; summary of the method: as §1
[3] = system: RAW264.7; test: Anti-inflammatory activity in mouse RAW264.7 cells assessed as inhibition of LPS-induced TNFalpha secretion at 100 ug/ml preincubated for 1 hr followed by LPS stimulation for 23 hrs by ELISA relative to control; summary of the method: as §1

SMILES: Oc1cc(O)c2c(c1)O[C@@]1(c3ccc(O)c(O)c3)Oc3cc(O)c4c(c3[C@@H]2[C@H]1O)O[C@H](c1ccc(O)c(O)c1)[C@H](O)[C@H]4c1c(O)cc2c(c1O)[C@@H]1c3c(cc(O)c4c3O[C@H](c3ccc(O)c(O)c3)[C@H](O)C4)O[C@](c3ccc(O)c(O)c3)(O2)[C@@H]1O
- inhibition at 10 µg/mL [1]: 82.2%
- inhibition at 50 µg/mL [2]: 100%
- inhibition at 100 µg/mL [3]: 100%

SMILES: Oc1cc(O)c2c(c1)O[C@@]1(c3ccc(O)c(O)c3)Oc3cc(O)c4c(c3[C@@H]2[C@H]1O)O[C@@]1(c2ccc(O)c(O)c2)Oc2cc(O)c3c(c2[C@@H]4[C@H]1O)O[C@H](c1ccc(O)c(O)c1)[C@@H](O)C3
- inhibition at 10 µg/mL [1]: 6.28%
- inhibition at 50 µg/mL [2]: 78.8%
- inhibition at 100 µg/mL [3]: 100%

SMILES: Oc1cc(O)c2c(c1)O[C@@H](c1ccc(O)c(O)c1)[C@@H](O)[C@H]2c1c(O)cc(O)c2c1O[C@@]1(c3ccc(O)c(O)c3)Oc3cc(O)c4c(c3[C@@H]2[C@H]1O)O[C@H](c1ccc(O)c(O)c1)[C@@H](O)C4
- inhibition [3]: inactive

SMILES: Oc1cc(O)c2c(c1)O[C@@]1(c3ccc(O)c(O)c3)Oc3cc(O)c4c(c3[C@@H]2[C@H]1O)O[C@H](c1ccc(O)c(O)c1)[C@@H](O)C4
- inhibition [3]: inactive

SMILES: Oc1cc(O)c2c(c1)O[C@H](c1ccc(O)c(O)c1)[C@H](O)[C@H]2c1c(O)cc2c(c1O)[C@@H]1c3c(cc(O)c4c3O[C@H](c3ccc(O)c(O)c3)[C@@H](O)C4)O[C@](c3ccc(O)c(O)c3)(O2)[C@@H]1O
- inhibition at 10 µg/mL [1]: 0%
- inhibition at 50 µg/mL [2]: 89.7%
- inhibition at 100 µg/mL [3]: 100%

SMILES: Oc1cc(O)c2c(c1)O[C@@]1(c3ccc(O)c(O)c3)Oc3cc(O)c4c(c3[C@@H]2[C@H]1O)O[C@H](c1ccc(O)c(O)c1)[C@H](O)[C@H]4c1c(O)cc2c(c1O)[C@@H]1c3c(cc(O)c4c3O[C@H](c3ccc(O)c(O)c3)[C@@H](O)C4)O[C@](c3ccc(O)c(O)c3)(O2)[C@@H]1O
- inhibition at 10 µg/mL [1]: 4.26%
- inhibition at 50 µg/mL [2]: 71.2%
- inhibition at 100 µg/mL [3]: 98.6%

SMILES: Oc1cc(O)c2c(c1)O[C@@]1(c3ccc(O)c(O)c3)Oc3cc(O)c4c(c3[C@@H]2[C@H]1O)O[C@H](c1ccc(O)c(O)c1)[C@H](O)[C@H]4c1c(O)cc2c(c1O)C[C@H](O)[C@@H](c1ccc(O)c(O)c1)O2
- inhibition at 10 µg/mL [1]: 28.6%
- inhibition at 50 µg/mL [2]: 99.4%
- inhibition at 100 µg/mL [3]: 100%
